Screening results (PubChem)
SIAE primary: blocks human sialic acid acetylesterase | SIAE FP-Rh probe binding, fluorescence polarization | inhibition, % at 9.66 µM | 0.69% of 370,000 active;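 active = inhibition above a cutoff: mean of compounds within the control limits plus 3 SD of those, cut at about 17% in these data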
HTRA1 inhibitor: HTRA1 (human) protease inhibition; Q92743; recombinant HTRA1, FP-rhodamine activity-based probe, fluorescence polarization; inhibition, % at 5.96 µM; 0.5% of 340,000 active; AID 504803; in the data active = inhibition above about 36%
PME-1 primary: blocks human protein phosphatase methylesterase 1. inhibition, % at 5.9 µM. Q9Y570. 0.53% of 320,000 active. recombinant PME-1, FP-Rh probe fluorescence polarization;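 active = inhibition above the campaign mean of all compounds plus 3 SD, cut at about 26% in these data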;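 note: competitive labeling of PME-1 active site by serine hydrolase directed probe; inhibitors block probe labeling so polarization falls and inhibition rises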
Target sequence (Q9Y570 whole entry, looked up): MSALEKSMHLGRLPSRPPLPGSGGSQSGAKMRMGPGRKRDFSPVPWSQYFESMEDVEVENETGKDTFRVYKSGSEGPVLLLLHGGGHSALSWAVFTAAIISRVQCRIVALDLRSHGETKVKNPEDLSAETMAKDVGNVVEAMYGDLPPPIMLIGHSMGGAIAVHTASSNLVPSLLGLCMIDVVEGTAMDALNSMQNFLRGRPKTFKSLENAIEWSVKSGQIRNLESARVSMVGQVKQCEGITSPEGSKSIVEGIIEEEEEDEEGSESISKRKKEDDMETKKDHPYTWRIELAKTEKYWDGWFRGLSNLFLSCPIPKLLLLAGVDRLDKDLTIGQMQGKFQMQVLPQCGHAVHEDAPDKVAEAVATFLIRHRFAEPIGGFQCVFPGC
TCR CD3 inh: human TCR-CD3 binding inhibition; TAMRA-labeled TCR probe fluorescence, biochemical; AID 651800; inhibition, % at 9.4 µM; 0.37% of 360,000 active; in the data active = inhibition above about 19%;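 note: recombinant mutant TCR 2C K166C tagged with TAMRA read by polarization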
mABHD4 FP: inhibitors of mouse ABHD4; Q8VD66; purified mABHD4, FP-Rh probe fluorescence polarization; inhibition, % at 8.92 µM; 0.54% of 370,000 active;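 active = inhibition exceeding the mean over every tested compound plus 3 SD, cut at about 30% in these data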
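Assay system: wild-type mouse ABHD4 protein; compound: single nominal dose of 8.92 µM, 0.89% DMSO final; schedule: 45 min + 60 min at 25 °C; measured by: FP readout, ex 525 nm / em 598 nm; evaluation: % inhibition of FP-Rh probe binding versus controls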
Fam108B counter: Fam108B inhibition, counter-screen for RBBP9 inhibitors. AID 1947. 0.33% of 300,000 active. inhibition, % at 9.51 µM. recombinant Fam108B, FP-Rh probe fluorescence polarization;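 active = inhibition above the screen mean inhibition plus 3 SD, computed separately per campaign, cut at about 18% in these data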;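 note: inhibitors lower polarization as less probe binds the enzyme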
SIAE inh conf: confirmation of human SIAE inhibitors; AID 1117263; SIAE FP-Rh activity-based probe, fluorescence polarization; shares compounds with SIAE primary; 13% of 2,300 active; inhibition, % at 9.66 µM;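 active = mean inhibition of the replicates above the hit cutoff set in the primary screen, cut at about 17% in these data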;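 note: inhibitors lower polarization as more probe stays unbound to SIAE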
Hits are given with their value; – = inactive; · = no result shown. Shown are actives, neighbours in structure and some others; about 1.8% of the full set was active somewhere.

SMILES | SIAE primary | HTRA1 inhibitor | PME-1 primary | TCR CD3 inh | mABHD4 FP | Fam108B counter | SIAE inh conf
Cc1ccccc1Cn1c(=N)n(CC(=O)c2ccco2)c2ccccc21 | 22 | – | – | – | – | – | –
S=C(Nc1ccc(Br)cc1)OCCN1CCCC12CCC(c1ccccc1)CC2 (configuration not stated) | – | · | · | · | – | · | ·
O=C1COc2ccc(C(=O)COC(=O)Cc3ccc(F)cc3)cc2N1 | – | – | – | – | – | – | ·
O=C(CSc1nnc(-c2cccnc2)n1Cc1ccco1)Nc1ccc(F)cc1Cl | – | · | · | · | – | · | ·
Cc1c(N=Cc2cccnc2)c(=O)n(-c2ccccc2)n1C | 21 | – | – | – | – | – | –
Cc1ccc(S(=O)(=O)N2CCN(C(=O)CCC(=O)NCc3ccc(F)cc3)CC2)cc1 | 18 | – | – | – | – | – | –
CCOc1ccc(S(=O)(=O)N(C)CC(=O)NCc2ccco2)cc1 | – | – | – | – | – | – | ·
Cc1sc2ncnc(N3CCC(C(=O)NNC(=O)COc4cccc(C(F)(F)F)c4)CC3)c2c1C | – | – | – | – | – | – | ·
Cc1cc(OC(C)C(=O)NCC(O)c2ccccc2)c2c(C)cc(=O)oc2c1 (configuration not stated) | – | – | – | – | – | – | ·
CCCOc1cccc(-c2cc(C(=O)NNC(=S)NCC)c3ccccc3n2)c1 | – | – | – | – | – | – | ·
NNc1nc2ccc(Cl)cc2s1 | 23 | – | – | – | – | – | –
Cc1noc(C)c1COC(=O)c1csc2c1CCC(C)C2 (configuration not stated) | 20 | – | – | – | – | · | –
CCCCCCCCN1CN2Cc3ccccc3C2CS1(=O)=O (configuration not stated) | – | · | · | · | – | · | ·
Brc1ccc2nc(-c3ccncc3)c(NC3CCCC3)n2c1 | 19 | – | – | – | – | – | –
COc1cccc(NC(=S)Nc2cc(C(=O)O)ccc2N2CC3CC(C2)c2cccc(=O)n2C3)c1 (configuration not stated) | 18 | – | – | – | – | – | –
CCOC(=O)c1c[nH]n(-c2ccc(C)cc2)c1=O | 18 | – | – | – | – | – | –
Cn1c(SCC(=O)NCCc2ccccc2)nnc1C1CCCCC1 | – | – | – | – | – | – | ·
COc1cccc(C2=Nc3cccc4cccc(c34)N2)c1 | 22 | – | – | – | – | – | –
COC(=O)c1c(-c2c(Cl)cccc2Cl)noc1NC(=O)NN1CCCCC1 | – | – | – | – | – | – | ·
COc1ccc(NC(=O)CSc2nc(N)c(C(=O)Nc3ccc(N(C)C)cc3)s2)cc1 | · | – | – | · | · | – | ·
CC(C#N)(NC(=O)CN1CCN(S(=O)(=O)c2cccc(F)c2)CC1)C1CC1 (configuration not stated) | – | – | · | – | – | · | ·
Clc1ccc(-n2c(SCc3cccc4ccccc34)nnc2-c2ccccc2)cc1 | – | · | · | · | – | · | ·
CC1CCN(C(=O)c2[nH]cnc2C(=O)N[C@@H](CCCCNC(=O)OC(C)(C)C)C(=O)OC(C)(C)C)CC1 | 22 | – | – | – | – | – | –
COc1ccc(Nc2nc(C)nc3c2nnn3Cc2ccccc2)cc1OC | 17.4 | – | – | – | – | – | –
CC(C)(C)c1ccc(C(=O)N2CCC(C(=O)NCc3ccco3)CC2)cc1 | 17.1 | – | – | – | – | – | –
SMILES | SIAE primary | HTRA1 inhibitor | PME-1 primary | TCR CD3 inh | mABHD4 FP | Fam108B counter | SIAE inh conf
O=S1(=O)c2ccccc2-c2c(nnn2CC2CCCCC2)CN1C1CC1 | – | · | · | · | – | · | ·
CN(CC(=O)Nc1ccc(F)cc1)C(=O)CSc1nc2ncc(Cl)cc2[nH]1 | – | – | – | – | – | – | ·
CCOC(=O)[C@@H](CCc1ccccc1)N[C@@H](C)C(=O)N1CCC[C@H]1C(=O)O | – | · | · | · | – | · | ·
COc1ccc(N2CCN(c3ncnc4scc(-c5ccc(C)cc5)c34)CC2)cc1 | 17 | – | – | – | – | – | –
O=C(CC1CCCC1)N1CC[C@H]2[C@H](CCCN2Cc2ccc(F)cc2)C1 | – | · | · | · | – | · | ·
Cc1ccc(CNC(=O)OC(C)(C)C)c(/C=C/S(=O)(=O)NCCc2ccccc2)c1 | – | · | · | · | – | · | ·
N#C/C(=N\Nc1ccc(F)cc1)C(=O)C1CC1 | – | · | – | – | – | – | ·
Oc1ccc(Cc2ccccc2)c2cccnc12 | – | · | · | – | – | · | ·
Cc1cc(-c2csc(NC(=O)c3ccc(=O)[nH]c3)n2)c(C)n1Cc1ccccc1 | 25.9 | – | – | – | – | – | –
